Values after ≈ are worked out from the molar mass of the structure shown.
What was measured:
Type in all cases: functional
[1] = system: Rattus norvegicus; test: Hypolipidemic activity was determined in male rats, and low-density lipoprotein level was determined at 20 mg/kg
Outline: (§1)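 Male Wistar rats (200–230 g), eight per group, were dosed orally in PEG 400 at 8 a.m. for 4 days, plus a second dose at 4 p.m. on day 4. Rats were fasted 16 h and killed 16 h after the last dose. Sera from pairs of rats were pooled. LDL (up to 1.040 g/cm³) was separated by ultracentrifugation and the HDL infranatant taken. Cholesterol was measured enzymatically. Results are % versus vehicle control, mean ± SEM of four pools, Student's t test.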

[2] = system: Staphylococcus aureus; test: Antibacterial activity against Staphylococcus aureus 10B
Outline: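 Agar dilution on DST agar with 2-fold drug dilutions. Inoculum of 10⁴ viable S. aureus 10B was taken from liquid-nitrogen stock, thawed 30 min and not subcultured. It was applied by multipoint replicator and incubated overnight at 37 °C. MIC is the lowest concentration inhibiting growth relative to control cultures.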

[3] = system: Rattus norvegicus; test: Tested for hypolipidemic activity in male rats, cholesterol was determined in serum at 20 mg/kg
Outline: (§2)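 Groups of eight male Wistar rats (200–230 g) dosed orally in PEG 400, either daily for 7 days (killed 24 h after the last dose) or for 4 days with a second dose on day 4 (killed 16 h later). Fasted 16 h. Paired sera pooled, lipoproteins separated by ultracentrifugation (1.006 and 1.040 g/cm³), HDL taken as the infranatant. Cholesterol measured enzymatically; % vs vehicle, mean ± SEM of four pools.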

[4] = system: Rattus norvegicus; test: Hypolipidemic activity was determined in male rats, and high-density lipoprotein level was determined at 20 mg/kg; outline: as §1
[5] = system: Rattus norvegicus; test: Tested for hypolipidemic activity in male rats, cholesterol was determined in serum at 50 mg/kg; outline: as §2
[6] = system: Rattus norvegicus; test: Hypolipidemic activity was determined in male rats, and low-density lipoprotein level was determined at 50 mg/kg; outline: as §1
[7] = system: Rattus norvegicus; test: Hypolipidemic activity was determined in male rats, and high-density lipoprotein level was determined at 50 mg/kg; outline: as §1

Row | Compound | Activity [1] [%] | MIC [2] [µg/mL] | Activity [3] [%] | Activity [4] [%] | Activity [5] [%] | Activity [6] [%] | Activity [7] [%]
1 | COC1/C=C/OC2(C)Oc3c(C)c(O)c4c(O)c(c(N5CCC(=O)CC5)c(O)c4c3C2=O)NC(=O)/C(C)=C\C=C\C(C)C(O)C(C)C(O)C(C)C(OC(C)=O)C1C (configuration not stated) | 53 | < 0.1 | 1 | -9 |  |  | 
2 | COC1/C=C/OC2(C)Oc3c(C)c(O)c4c(O)c(c(N5CCN(CC(C)C)CC5)c(O)c4c3C2=O)NC(=O)/C(C)=C\C=C\C(C)C(O)C(C)C(O)C(C)C(OC(C)=O)C1C (configuration not stated) |  | 0.005 (≈ 0.00597 µM) |  |  | -50 | -64 | -60
3 | COC1/C=C/OC2(C)Oc3c(C)c(O)c4c(O)c(c(N5CCC(CC6CCCCC6)CC5)c(O)c4c3C2=O)NC(=O)/C(C)=C\C=C\C(C)C(O)C(C)C(O)C(C)C(OC(C)=O)C1C (configuration not stated) | -31 | 1 (≈ 1.14 µM) | -62 | -67 |  |  | 
4 | COC1/C=C/OC2(C)Oc3c(C)c(O)c4c(O)c(c(O)c(O)c4c3C2=O)NC(=O)/C(C)=C\C=C\C(C)C(O)C(C)C(O)C(C)C(OC(C)=O)C1C (configuration not stated) |  | 0.1 (≈ 0.14 µM) |  |  | 4 | 41 | 15
5 | COC1/C=C/OC2(C)Oc3c(C)c(O)c4c(O)c(c(N5CCC(C(C)(C)C)CC5)c(O)c4c3C2=O)NC(=O)/C(C)=C\C=C\C(C)C(O)C(C)C(O)C(C)C(OC(C)=O)C1C (configuration not stated) | -52 | < 0.1 | -51 | -48 |  |  | 
6 | COC1/C=C/OC2(C)Oc3c(C)c(O)c4c(O)c(c(N5CCC(Cc6ccccc6)CC5)c(O)c4c3C2=O)NC(=O)/C(C)=C\C=C\C(C)C(O)C(C)C(O)C(C)C(OC(C)=O)C1C (configuration not stated) | -66 | 0.04 (≈ 0.0459 µM) | -53 | -51 |  |  | 
7 | Cc1cc(C)c(CN2CCN(C3=CC(=O)c4ccccc4C3=O)CC2)c(C)c1 |  | > 128 |  |  | -1 | 18 | 6
8 | COC1/C=C/OC2(C)Oc3c(C)c(O)c4c(O)c(c(N5CCC(CO)CC5)c(O)c4c3C2=O)NC(=O)/C(C)=C\C=C\C(C)C(O)C(C)C(O)C(C)C(OC(C)=O)C1C (configuration not stated) | -7 | < 0.1 | -14 | -10 |  |  | 
9 | CCCCCCCCCCCCN1CCN(c2c3c(O)c4c(O)c(C)c5c(c4c2O)C(=O)C(C)(O/C=C/C(OC)C(C)C(OC(C)=O)C(C)C(O)C(C)C(O)C(C)/C=C/C=C(/C)C(=O)N3)O5)CC1 (configuration not stated) | -68 | 0.15 (≈ 0.158 µM) | -56 | -53 |  |  | 
10 | COC1/C=C/OC2(C)Oc3c(C)c(O)c4c(O)c(c(N5CCC(O)CC5)c(O)c4c3C2=O)NC(=O)/C(C)=C\C=C\C(C)C(O)C(C)C(O)C(C)C(OC(C)=O)C1C (configuration not stated) | 13 | < 0.1 | 0 | -3 |  |  | 
11 | CCOC(=O)C1CCN(c2c3c(O)c4c(O)c(C)c5c(c4c2O)C(=O)C(C)(O/C=C/C(OC)C(C)C(OC(C)=O)C(C)C(O)C(C)C(O)C(C)/C=C/C=C(/C)C(=O)N3)O5)CC1 (configuration not stated) | 5 | < 0.1 | -16 | -16 |  |  | 
12 | COC1/C=C/OC2(C)Oc3c(C)c(O)c4c(O)c(c(N5CCCCC5)c(O)c4c3C2=O)NC(=O)/C(C)=C\C=C\C(C)C(O)C(C)C(O)C(C)C(OC(C)=O)C1C (configuration not stated) | -19 | < 0.1 | -32 | -36 |  |  | 
13 | COC1/C=C/OC2(C)Oc3c(C)c(OC(=O)C(C)(C)C)c4c(c3C2=O)C(=O)C(N2CCN(Cc3c(C)cc(C)cc3C)CC2)=C(NC(=O)/C(C)=C\C=C\C(C)C(O)C(C)C(O)C(C)C(OC(C)=O)C1C)C4=O (configuration not stated) | -32 | 0.5 (≈ 0.502 µM) | -48 | -53 |  |  | 
14 | COC1/C=C/OC2(C)Oc3c(C)c(O)c4c(O)c(c5[nH]c(N6CCN(Cc7ccccc7)CC6)nc5c4c3C2=O)NC(=O)/C(C)=C\C=C\C(C)C(O)C(C)C(O)C(C)C(OC(C)=O)C1C (configuration not stated) |  | 0.005 (≈ 0.00558 µM) |  |  | -27 | -23 | -33
15 | COC1/C=C/OC2(C)Oc3c(C)c(O)c4c(O)c(c(N5CCC(C(N)=O)CC5)c(O)c4c3C2=O)NC(=O)/C(C)=C\C=C\C(C)C(O)C(C)C(O)C(C)C(OC(C)=O)C1C (configuration not stated) | 11 | < 0.1 | -9 | -6 |  |  | 
16 | COC1/C=C/OC2(C)Oc3c(C)c(O)c4c(O)c(c5nc6cc(C)ccc6nc5c4c3C2=O)NC(=O)/C(C)=C\C=C\C(C)C(O)C(C)C(O)C(C)C(OC(C)=O)C1C (configuration not stated) |  | < 0.008 |  |  | -14 | -21 | 

Row | Compound | Activity [1] [%] | MIC [2] [µg/mL] | Activity [3] [%] | Activity [4] [%] | Activity [5] [%] | Activity [6] [%] | Activity [7] [%]
17 | COC1/C=C/OC2(C)Oc3c(C)c(O)c4c(=O)c(c5oc6cc(C)ccc6nc-5c4c3C2=O)NC(=O)/C(C)=C\C=C\C(C)C(O)C(C)C(O)C(C)C(OC(C)=O)C1C (configuration not stated) |  | 0.001 (≈ 0.00125 µM) |  |  | -14 | -21 | -21
18 | COC1/C=C/OC2(C)Oc3c(C)c(O)c4c(O)c(c(N5CCC(C6CCCC6)CC5)c(O)c4c3C2=O)NC(=O)/C(C)=C\C=C\C(C)C(O)C(C)C(O)C(C)C(OC(C)=O)C1C (configuration not stated) | -41 | < 0.1 | -42 | -40 |  |  | 
19 | CO[C@H]1/C=C/O[C@@]2(C)Oc3c(C)c(O)c4c(O)c(cc(O)c4c3C2=O)NC(=O)/C(C)=C\C=C\[C@H](C)[C@H](O)[C@@H](C)[C@@H](O)[C@@H](C)[C@H](OC(C)=O)[C@@H]1C [RIFAMYCIN] |  | 0.001 (≈ 0.00143 µM) |  |  | 4 | 21 | 1
20 | COC1/C=C/OC2(C)Oc3c(C)c(O)c4c(O)c(c(N5CCN(Cc6ccc(Cl)cc6)CC5)c(O)c4c3C2=O)NC(=O)/C(C)=C\C=C\C(C)C(O)C(C)C(O)C(C)C(OC(C)=O)C1C (configuration not stated) |  | 0.002 (≈ 0.00221 µM) |  |  | -74 | -85 | -73
21 | COC1/C=C/OC2(C)Oc3c(C)c(O)c4c(O)c(c(N5CCN(Cc6ccccc6)CC5)c(O)c4c3C2=O)NC(=O)/C(C)=C\C=C\C(C)C(O)C(C)C(O)C(C)C(OC(C)=O)C1C (configuration not stated) |  | 0.004 (≈ 0.00459 µM) |  |  | -29 | -56 | -36
22 | COC1/C=C/OC2(C)Oc3c(C)c(O)c4c(O)c(c(N5CCNCC5C(=O)O)c(O)c4c3C2=O)NC(=O)/C(C)=C\C=C\C(C)C(O)C(C)C(O)C(C)C(OC(C)=O)C1C (configuration not stated) |  | 0.5 (≈ 0.605 µM) |  |  | -2 | 53 | 5
23 | COC1/C=C/OC2(C)Oc3c(C)c(O)c4c(O)c(c(C=NN5CCN(C6CCCC6)CC5)c(O)c4c3C2=O)NC(=O)/C(C)=C\C=C\C(C)C(O)C(C)C(O)C(C)C(OC(C)=O)C1C (configuration not stated) |  | 0.01 (≈ 0.0114 µM) |  |  | -62 | -60 | -59
24 | COC1/C=C/OC2(C)Oc3c(C)c(O)c4c(O)c(c(N5CCN(Cc6ccc(C(C)(C)C)cc6)CC5)c(O)c4c3C2=O)NC(=O)/C(C)=C\C=C\C(C)C(O)C(C)C(O)C(C)C(OC(C)=O)C1C (configuration not stated) | -70 | 0.5 (≈ 0.539 µM) | -70 | -71 |  |  | 
25 | COC1/C=C/OC2(C)Oc3c(C)c(O)c4c(O)c(c(C=NN5CCN(Cc6cccc7ccccc67)CC5)c(O)c4c3C2=O)NC(=O)/C(C)=C\C=C\C(C)C(O)C(C)C(O)C(C)C(OC(C)=O)C1C (configuration not stated) |  | 0.02 (≈ 0.0211 µM) |  |  | -69 | -35 | -75
26 | COC1/C=C/OC2(C)Oc3c(C)c(O)c4c(O)c(c(N)c(O)c4c3C2=O)NC(=O)/C(C)=C\C=C\C(C)C(O)C(C)C(O)C(C)C(OC(C)=O)C1C (configuration not stated) |  | 0.003 (≈ 0.00421 µM) |  |  | -2 | 19 | 6
27 | Cc1cc(C)c(CN2CCNCC2)c(C)c1 |  | 128 (≈ 586 µM) |  |  | -7 | 0 | -5
28 | COC1/C=C/OC2(C)Oc3c(C)c(O)c4c(O)c(c(C=NN5CCN6CCCCC6C5)c(O)c4c3C2=O)NC(=O)/C(C)=C\C=C\C(C)C(O)C(C)C(O)C(C)C(OC(C)=O)C1C (configuration not stated) |  | 0.005 (≈ 0.00579 µM) |  |  | -49 | -27 | -53
29 | COC1/C=C/OC2(C)Oc3c(C)c(O)c4c(O)c(c5c(c4c3C2=O)=NC2(CCN(CC(C)C)CC2)N=5)NC(=O)/C(C)=C\C=C\C(C)C(O)C(C)C(O)C(C)C(OC(C)=O)C1C (configuration not stated) |  | 0.001 (≈ 0.00118 µM) |  |  | -7 | 14 | -21
30 | COC1/C=C/OC2(C)Oc3c(C)c(O)c4c(O)c(c(C=NN5CCN(Cc6c(C)cc(C)cc6C)CC5)c(O)c4c3C2=O)NC(=O)/C(C)=C\C=C\C(C)C(O)C(C)C(O)C(C)C(OC(C)=O)C1C (configuration not stated) |  | 0.05 (≈ 0.0531 µM) |  |  | -81 | -39 | -79
31 | CCC1CCC2CN(N=Cc3c4c(O)c5c(O)c(C)c6c(c5c3O)C(=O)C(C)(O/C=C/C(OC)C(C)C(OC(C)=O)C(C)C(O)C(C)C(O)C(C)/C=C/C=C(/C)C(=O)N4)O6)CCN2C1 (configuration not stated) |  | 0.005 (≈ 0.00561 µM) |  |  | -62 | -31 | -69
32 | COC1/C=C/OC2(C)Oc3c(C)c(O)c4c(O)c(c(C=O)c(O)c4c3C2=O)NC(=O)/C(C)=C\C=C\C(C)C(O)C(C)C(O)C(C)C(OC(C)=O)C1C (configuration not stated) |  | 0.01 (≈ 0.0138 µM) |  |  | -5 | 19 | -14

— ChEMBL document CHEMBL1125042, “Hypolipidemic activity of rifamycin derivatives” (J Med Chem, 1990)
